# GalR3 antag = GalR3 antagonists in HEK293 cells, primary screen, cell-based, fluorescence readout; Galanin receptor type 3 (Homo sapiens), O60755; actives 0.44% (n = 360,000); inhibition, % at 3 µM; AID 651719, 2012; HEK293 GalR3-CNG cAMP membrane potential fluorescence; galR3 body fused to GalR1 C-terminus;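 active = inhibition above the screen-wide average plus 3 SD, cut at about 13% in these data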;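 also: forskolin and galanin both at EC90 stimulate the cells; cAMP rise reported by CNG channel membrane potential dye signal; 0% = forskolin plus galanin with DMSO and 100% = forskolin alone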
# Rin1 Abl inh = inhibitors of Rin1-Abl protein binding, primary screen, biochemical, TR-FRET. Tyrosine-protein kinase ABL1 (Homo sapiens) + Ras and Rab interactor 1 (Homo sapiens), …. inhibition, % at 7.35 µM. actives 0.4% (n = 360,000). AID 588664, 2011; in the data active = inhibition above about 5%, passing the limit was not always enough
# ASAP1 inh = inhibitors of human ASAP1 ArfGAP activity, primary screen, biochemical, fluorescence polarization. Arf-GAP with SH3 domain, ANK repeat and PH domain-containing protein 1 (Homo sapiens), …. ASAP1-stimulated ARF1 GTP hydrolysis, GDP FP detection. inhibition, % at 16.5 µM. actives 0.19% (n = 360,000). AID 624377, 2012; in the data active = inhibition above about 25%;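 also: 0% = vehicle with enzyme and substrate and 100% = no enzyme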
# Target sequence (Q9ULH1 325-724 limits assumed): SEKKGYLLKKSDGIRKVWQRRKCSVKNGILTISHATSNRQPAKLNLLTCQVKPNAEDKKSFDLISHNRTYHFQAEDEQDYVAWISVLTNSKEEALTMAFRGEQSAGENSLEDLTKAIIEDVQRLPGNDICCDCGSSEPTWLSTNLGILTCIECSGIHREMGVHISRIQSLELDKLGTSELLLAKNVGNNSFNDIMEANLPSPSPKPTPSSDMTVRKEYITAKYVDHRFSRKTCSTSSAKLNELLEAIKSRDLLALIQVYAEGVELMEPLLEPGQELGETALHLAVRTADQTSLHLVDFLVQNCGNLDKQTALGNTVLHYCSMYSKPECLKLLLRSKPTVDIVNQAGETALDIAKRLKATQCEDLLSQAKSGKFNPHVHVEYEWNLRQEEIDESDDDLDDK
# ARFGAP1 inh = inhibitors of rat ARFGAP1 GAP activity, primary screen, biochemical, fluorescence polarization, GDP tracer; ADP-ribosylation factor GTPase-activating protein 1 (Rattus norvegicus), Q62848; Arfgap1-stimulated ARF1 GTP hydrolysis, GDP FP detection; inhibition, % at 16.5 µM; actives 0.26% (n = 360,000); AID 651572, 2012;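 active = inhibition above a per-plate limit, mean inhibition of low control wells plus 3 SD, cut at about 25% in these data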;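 also: 0% = DMSO wells with enzyme and 100% = wells lacking Arfgap1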
#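 System: truncated rat Arfgap1 GAP domain / Benchmarks: high control wells lacking Arfgap1, low control full reaction with DMSO / Times: compound-enzyme preincubation 20 min, reaction 120 min, detection 60 min, 25 °C / Repeats: one replicate per compound / Also added: human ARF1(Δ1-17)-GTP substrate / Measured by: Tracer-displacement fluorescence polarization with EDTA stop, 620/688 nm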
# Rin1 Abl conf = Rin1-Abl binding inhibitor retest, confirmation, biochemical, TR-FRET; actives 49% (n = 1,300); purified proteins; shares compounds with Rin1 Abl inh; inhibition, % at 7.35 µM
# GFP quencher = GFP fluorescence inhibitors and quenchers, artefact control for Rin1-Abl interaction inhibitor project, biochemical. inhibition, % at 6.75 µM. actives 8.5% (n = 1,300). inhibitors/quenchers counterscreen. AID 602125, 2011. shares compounds with Rin1 Abl inh;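 also: ABL1-eGFP fusion protein alone without its partner RIN1-SBP; 0% = protein with vehicle and 100% = wells lacking protein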
# GFP quench DR = GFP fluorescence inhibitors and quenchers, dose response, artefact control for Rin1-Abl interaction inhibitor project, biochemical; 230 tested, under 10 active; AID 602182, 2012; GFP fluorescence interference/quenching counterscreen; shares compounds with Rin1 Abl inh; IC50, µM; call rule not given here;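 also: ABL1-eGFP fusion protein alone without its RIN1 binding partner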
# * marks the source's active call; other numbers are inactive results; . = no result shown. Rows were chosen to be rich in hits. Some 1.2% of all compounds tested hit in one or more screens of this group. Rule as the data show it, unless noted: active = inhibition above about 6.5%; inactive = the rest.
SMILES,GalR3 antag,Rin1 Abl inh,ASAP1 inh,ARFGAP1 inh,Rin1 Abl conf,GFP quencher,others
C1CCC(c2nn3c(-c4n[nH]c5c4CCC5)nnc3s2)CC1,0,25*,0,6,14*,0,
CCCCN1CC(COc2ccc(OC)cc2)OCCS1(=O)=O (stereo not given),-6,.,3,-2,.,.,
CCn1c(SCC(=O)Nc2cccc(C)c2)nc2nc3c(cc2c1=O)COC(C)(C)C3,6,7.5*,-3,0,13*,0,
CC(C)NC(=O)C1C(c2ccc(C(F)(F)F)cc2)=Nc2ccccc2N1C(=O)c1cccc(C(F)(F)F)c1 (stereo not given),-7,.,-4,10,.,.,
O=C(CN1C(=O)c2ccccc2C1=O)NCCc1c[nH]c2ccc(Cl)cc12,-4,1,5,-10,.,.,
CCC1CCCCN1CCCNC(=O)c1ccc2c(c1)c(C)c(C)n2CC (stereo not given),-8,15*,7,1,-4,2,
O=C(NCc1ccncc1)Nc1ccccc1,-6,54*,9,-5,-1,-1,
COC(=O)C1=C(C)N(C)C(=NCc2cc(OC)c(OC)c(OC)c2)NC1c1cccc(C(F)(F)F)c1 (stereo not given),-4,.,-14,8,.,.,
CCCC#C/C(CCC)=C1\c2ccccc2C(=O)N1c1ccccc1,-6,.,-4,-1,.,.,
O=C(NCCc1ccc(Cl)cc1)c1cccc(NC2=NC3CS(=O)(=O)CC3S2)c1 (stereo not given),.,8.4*,-4,-4,8.0*,0,
CC1NC(=O)NC1CCCCC(=O)O (stereo not given),-2,8.1*,-8,2,9.0*,0,
O=C(O)c1cccc(Cn2c(Cl)c(/C=N/NC(=O)c3ccccc3O)sc2=O)c1,-5,5.2*,0,-1,-4,3,
[O-]C(=C(C(=S)Nc1cccc2ccccc12)[n+]1cccc(CO)c1)c1ccc(Cl)s1,-6,13*,-1,-1,0,0,
C=CC(=O)NC1CCCCN(C)C1=O (stereo not given),-4,.,-5,-5,.,.,
Cc1ccc(Nc2nc3ccccc3s2)c(C)c1,0,6.9*,-11,2,0,0,
CCN(CC(=O)Nc1ccc(NC(C)=O)cc1)C(=O)c1ccc(Sc2nncn2C)c([N+](=O)[O-])c1,-4,9.7*,9,8,0,0,
CCOC(=O)c1cnc(-n2nc(C)cc2C)[nH]c1=O,-3,-3,-17,16,.,.,
O=C(NCC(c1ccco1)N1CCc2ccccc2C1)c1ccc(Cl)c([N+](=O)[O-])c1 (stereo not given),-2,0,7,12,.,.,
O=c1cc(-c2ccccc2)nc(Sc2ccc([N+](=O)[O-])cc2[N+](=O)[O-])[nH]1,-3,-1,-15,-4,.,.,
COc1ccc(Cc2nc3ccc(C(=O)NCC4COCCO4)cc3o2)cc1 (stereo not given),-1,7.8*,5,2,-1,-1,
COc1ccc(S(=O)(=O)N2CCN(CCO)CC2)cc1-c1nnc2c3ccccc3c(C)nn12,11,5,-6,16,.,.,
Cc1ccc(NC(=O)CCCCCC2NC(=O)NC2C)cc1 (stereo not given),.,88*,.,.,91*,0,GFP quench DR=>68
CN1CCN(C(=O)CSc2nc(-c3ccncc3)ccc2C#N)CC1,-2,10*,2,1,17*,3,GFP quench DR=>68
COc1cc2sc3cc(NCC[C@@H]4CCCN4C)ccc3c(=O)c2cc1OC,-2,-16,20,27*,.,.,
Cc1ccc(C(=O)N2CCC[C@@H]2C(=O)N2CCC[C@@H]2C(=O)NCc2ccccc2)cc1,-5,.,-4,0,.,.,
O=S(=O)(Nc1c(S(=O)(=O)c2ccccc2)c2nc3ccccc3nc2n1C1CCCCC1)c1ccccc1,-8,9.8*,16,11,-4,0,

# Screens as filed in PubChem BioAssay.
